The target of data set [1] is T1, Multidrug resistance-associated protein 1 (Homo sapiens, UniProt P33527). Briefly: Inhibition of MRP1 in 7 mW/cm'2 irradiated human M14 cells assessed as reduction in MRP1 ATPase activity at 5 uM measured after 20 mins by spectrophotometric method. The method in brief: (§1)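 M14 melanoma cells held 20 min at room temperature in PBS under 400 nm light (7 mW/cm2) with 5 μM compound, alone or with equimolar doxorubicin. Transporter ATPase activity then measured; n = 3.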

The species entered for data set [2] is Homo sapiens. Briefly: Inhibition of Pgp in 7 mW/cm'2 irradiated human M14 cells assessed as nitration of tyrosine in pgp at 5 uM measured after 20 mins by immunoblotting. The method in brief:
(§2)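 M14 melanoma cells held 20 min at room temperature in PBS under 400 nm light (7 mW/cm2) with 5 μM compound, alone or with equimolar doxorubicin. Nitrated ABC transporters (Pgp, MRP1, MRP4, BCRP) detected by immunoblot.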

Data set [3] concerns Fibroblast. Put plainly: Cytotoxicity against 7 mW/cm'2 irradiated human fibroblasts at 5 uM measured after 20 mins by spectrophotometric method. It is filed as cell-based. The method in brief:
(§3)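 Human fibroblasts or rat H9c2 cardiomyocytes kept 20 min at room temperature in PBS, either in the dark or irradiated at λexc 400 nm, 7 mW/cm2, with or without 5 μM test agent. Cytotoxicity measured in triplicate; means ± SD, n = 3.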

Data set [4] addresses T1, Multidrug resistance-associated protein 1. Briefly: Inhibition of MRP1 in 7 mW/cm'2 irradiated human M14 cells assessed as nitration of tyrosine in MRP1 at 5 uM measured after 20 mins by immunoblotting. A digest of the protocol: as §2
For orientation: Immunoblotting shows a protein as a band on a membrane.

Data set [5] concerns H9c2. Briefly: Dark toxicity against rat H9c2 cells at 5 uM measured after 20 mins by spectrophotometric method. Conditions: h9c2, 20 min. It counts as cell-based. The method in brief: as §3
The test system of data set [6] is Fibroblast. Put plainly: Dark toxicity against human fibroblasts at 5 uM measured after 20 mins by spectrophotometric method. It counts as cell-based. The method in brief:
as §3

For data set [7], the species on record is Homo sapiens. Briefly: Inhibition of Pgp in 7 mW/cm'2 irradiated human M14 cells assessed as reduction in P-gp ATPase activity at 5 uM measured after 20 mins by spectrophotometric method. A digest of the protocol:
as §1

Data set [8] concerns H9c2. Briefly: Cytotoxicity against 7 mW/cm'2 irradiated rat H9c2 cells at 5 uM measured after 20 mins by spectrophotometric method. It is filed as cell-based. Conditions: h9c2, 20 min. The method in brief: as §3
Data set [9] has as its target T2, Broad substrate specificity ATP-binding cassette transporter ABCG2 (Homo sapiens, UniProt Q9UNQ0).
T2 sequence (Q9UNQ0 whole entry): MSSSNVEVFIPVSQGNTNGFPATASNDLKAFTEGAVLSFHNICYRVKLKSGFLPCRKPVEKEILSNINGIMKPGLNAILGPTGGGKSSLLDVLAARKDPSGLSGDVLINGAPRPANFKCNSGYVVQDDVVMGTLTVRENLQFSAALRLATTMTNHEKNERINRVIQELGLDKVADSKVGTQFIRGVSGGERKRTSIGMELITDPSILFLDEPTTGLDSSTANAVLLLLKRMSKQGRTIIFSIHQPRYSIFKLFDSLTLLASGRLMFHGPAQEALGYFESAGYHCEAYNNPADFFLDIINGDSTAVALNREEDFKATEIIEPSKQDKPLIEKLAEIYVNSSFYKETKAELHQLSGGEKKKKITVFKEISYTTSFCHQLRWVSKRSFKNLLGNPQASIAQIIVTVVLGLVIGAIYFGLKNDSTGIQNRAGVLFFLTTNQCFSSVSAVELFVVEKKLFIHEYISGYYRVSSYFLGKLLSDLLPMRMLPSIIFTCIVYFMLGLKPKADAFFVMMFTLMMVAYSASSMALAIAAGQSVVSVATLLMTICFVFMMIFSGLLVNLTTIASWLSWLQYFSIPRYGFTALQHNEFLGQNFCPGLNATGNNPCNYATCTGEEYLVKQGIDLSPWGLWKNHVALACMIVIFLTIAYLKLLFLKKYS
Briefly: Inhibition of BCRP in 7 mW/cm'2 irradiated human M14 cells assessed as reduction in BCRP ATPase activity at 5 uM measured after 20 mins by spectrophotometric method. The method in brief:
as §1

The next data set relates to M14. Put plainly: Dark toxicity in human M14 cells assessed as increase in nitrite levels at 5 uM measured after 20 mins by Griess reagent based spectrophotometric method. Conditions: m14, 20 min. It counts as cell-based.
Data set [10] addresses T3, ATP-binding cassette sub-family C member 4 (Homo sapiens, UniProt O15439).
T3 sequence (O15439 whole entry): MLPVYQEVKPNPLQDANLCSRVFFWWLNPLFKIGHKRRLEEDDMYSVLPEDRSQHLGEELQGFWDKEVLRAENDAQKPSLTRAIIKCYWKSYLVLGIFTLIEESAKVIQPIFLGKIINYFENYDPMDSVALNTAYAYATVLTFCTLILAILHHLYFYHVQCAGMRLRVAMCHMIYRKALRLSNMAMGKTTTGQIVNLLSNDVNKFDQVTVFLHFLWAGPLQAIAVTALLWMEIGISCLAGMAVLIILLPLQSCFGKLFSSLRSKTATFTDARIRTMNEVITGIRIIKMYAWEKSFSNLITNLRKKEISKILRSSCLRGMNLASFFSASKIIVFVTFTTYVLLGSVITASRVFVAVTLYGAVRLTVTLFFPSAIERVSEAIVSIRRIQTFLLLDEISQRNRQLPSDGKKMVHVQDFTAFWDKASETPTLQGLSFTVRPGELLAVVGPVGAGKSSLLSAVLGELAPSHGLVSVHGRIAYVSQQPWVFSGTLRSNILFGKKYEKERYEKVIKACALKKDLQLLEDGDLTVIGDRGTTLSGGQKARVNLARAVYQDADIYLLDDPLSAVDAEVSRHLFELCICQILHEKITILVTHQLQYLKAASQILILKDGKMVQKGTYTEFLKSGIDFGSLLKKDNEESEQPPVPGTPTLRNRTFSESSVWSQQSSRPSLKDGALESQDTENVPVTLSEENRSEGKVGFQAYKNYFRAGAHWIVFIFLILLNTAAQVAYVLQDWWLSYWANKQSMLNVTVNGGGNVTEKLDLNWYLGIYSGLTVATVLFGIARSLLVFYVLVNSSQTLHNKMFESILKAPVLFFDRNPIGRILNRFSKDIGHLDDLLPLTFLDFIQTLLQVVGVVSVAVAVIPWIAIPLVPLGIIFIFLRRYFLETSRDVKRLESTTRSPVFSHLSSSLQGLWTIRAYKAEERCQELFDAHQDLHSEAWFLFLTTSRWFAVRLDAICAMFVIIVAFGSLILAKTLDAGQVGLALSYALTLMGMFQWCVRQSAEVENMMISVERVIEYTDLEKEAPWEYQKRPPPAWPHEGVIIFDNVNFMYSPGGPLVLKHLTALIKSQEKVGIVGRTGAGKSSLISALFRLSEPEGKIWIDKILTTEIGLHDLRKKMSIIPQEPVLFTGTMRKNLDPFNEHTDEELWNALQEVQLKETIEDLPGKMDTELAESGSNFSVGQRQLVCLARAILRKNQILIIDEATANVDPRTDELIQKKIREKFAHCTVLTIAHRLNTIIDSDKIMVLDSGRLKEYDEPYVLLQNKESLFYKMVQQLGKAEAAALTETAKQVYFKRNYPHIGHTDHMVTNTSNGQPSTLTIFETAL
Put plainly: Inhibition of MRP4 in 7 mW/cm'2 irradiated human M14 cells assessed as nitration of tyrosine in MRP4 at 5 uM measured after 20 mins by immunoblotting. A digest of the protocol:
as §2

The source made the active and inactive calls. No cut-off for these calls is given here.

T1 sequence (P33527 whole entry): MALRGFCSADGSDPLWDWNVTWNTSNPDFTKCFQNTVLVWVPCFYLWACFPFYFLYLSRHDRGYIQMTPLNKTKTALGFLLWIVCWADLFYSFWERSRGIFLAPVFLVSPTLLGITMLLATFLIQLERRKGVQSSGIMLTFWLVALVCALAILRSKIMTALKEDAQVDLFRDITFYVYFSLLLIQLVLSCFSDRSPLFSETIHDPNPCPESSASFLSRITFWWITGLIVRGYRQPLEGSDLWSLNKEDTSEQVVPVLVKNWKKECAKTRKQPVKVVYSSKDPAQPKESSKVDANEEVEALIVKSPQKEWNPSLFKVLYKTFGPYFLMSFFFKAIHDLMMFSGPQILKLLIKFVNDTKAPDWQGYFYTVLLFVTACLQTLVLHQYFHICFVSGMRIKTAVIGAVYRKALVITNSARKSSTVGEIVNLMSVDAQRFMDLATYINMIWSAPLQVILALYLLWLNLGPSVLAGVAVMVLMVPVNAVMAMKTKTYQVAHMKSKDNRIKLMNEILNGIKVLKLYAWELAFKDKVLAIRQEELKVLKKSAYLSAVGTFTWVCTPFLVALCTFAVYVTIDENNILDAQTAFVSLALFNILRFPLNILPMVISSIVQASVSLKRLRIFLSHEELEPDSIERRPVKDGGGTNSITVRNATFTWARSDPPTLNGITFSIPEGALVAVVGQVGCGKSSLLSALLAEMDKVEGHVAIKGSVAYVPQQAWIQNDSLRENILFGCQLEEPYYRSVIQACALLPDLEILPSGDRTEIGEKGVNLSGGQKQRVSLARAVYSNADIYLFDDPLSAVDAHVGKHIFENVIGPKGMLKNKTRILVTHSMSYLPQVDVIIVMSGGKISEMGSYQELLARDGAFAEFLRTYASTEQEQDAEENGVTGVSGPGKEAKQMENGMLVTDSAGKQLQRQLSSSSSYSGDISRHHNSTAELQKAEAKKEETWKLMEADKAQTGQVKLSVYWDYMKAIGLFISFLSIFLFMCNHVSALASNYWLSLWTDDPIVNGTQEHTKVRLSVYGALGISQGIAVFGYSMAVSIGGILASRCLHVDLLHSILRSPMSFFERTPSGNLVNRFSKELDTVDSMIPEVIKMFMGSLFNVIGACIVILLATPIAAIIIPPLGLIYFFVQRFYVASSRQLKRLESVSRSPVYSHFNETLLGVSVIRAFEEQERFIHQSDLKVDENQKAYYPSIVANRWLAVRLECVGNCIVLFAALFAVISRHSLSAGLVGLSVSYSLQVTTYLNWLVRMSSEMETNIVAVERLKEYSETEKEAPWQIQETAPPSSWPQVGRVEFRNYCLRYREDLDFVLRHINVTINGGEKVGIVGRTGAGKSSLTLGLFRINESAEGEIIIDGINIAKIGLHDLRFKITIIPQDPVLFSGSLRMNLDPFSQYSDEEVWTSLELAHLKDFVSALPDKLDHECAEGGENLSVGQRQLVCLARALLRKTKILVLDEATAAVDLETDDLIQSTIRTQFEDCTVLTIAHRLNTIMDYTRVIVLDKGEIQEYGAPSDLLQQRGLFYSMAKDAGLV

For `COc1cccc2c1C(=O)c1c(O)c3c(c(O)c1C2=O)C[C@@](O)(C(=O)COC(=O)c1ccc(C(=O)NCCCNc2ccc([N+](=O)[O-])c(C(F)(F)F)c2)cc1)C[C@@H]3O[C@H]1C[C@H](N)[C@H](O)[C@H](C)O1.Cl`, the “inhibition (INH)” value in [1], in data set [4], in data set [9] and in data set [10] was “Active” each time. Moreover, the inhibition entry in the data set listed under Homo sapiens [2] and in the data set listed under Homo sapiens [7] was “Active” in each case. Further, the Activity entry with Fibroblast [3], with H9c2 [5], in the data set with Fibroblast [6], with H9c2 [8] and in the data set on M14 was “Non-Toxic” in each case.

In the case of `NCCCNc1ccc([N+](=O)[O-])c(C(F)(F)F)c1`, the “inhibition (INH)” value in data set [1], in data set [4], in [9] and in [10] was “Active” in each case. Moreover, the inhibition entry in the data set listed under Homo sapiens [2] and in the data set listed under Homo sapiens [7] was “Active” in each case. The Activity result in the data set with Fibroblast [3], in the data set on H9c2 [5], with Fibroblast [6], with H9c2 [8] and in the data set with M14 was “Non-Toxic” throughout.

The values above are taken from ChEMBL document CHEMBL4000256, “Light-Regulated NO Release as a Novel Strategy To Overcome Doxorubicin Multidrug Resistance” (ACS Med Chem Lett, 2017).
